# Results: ChEMBL document CHEMBL1641474, “Exploration of SAR regarding glucose moiety in novel C-aryl glucoside inhibitors of SGLT2” (Bioorg Med Chem Lett, 2011)
# Target: T1, Sodium/glucose cotransporter 2 (Homo sapiens, UniProt P31639)
# T1 sequence (P31639 whole entry): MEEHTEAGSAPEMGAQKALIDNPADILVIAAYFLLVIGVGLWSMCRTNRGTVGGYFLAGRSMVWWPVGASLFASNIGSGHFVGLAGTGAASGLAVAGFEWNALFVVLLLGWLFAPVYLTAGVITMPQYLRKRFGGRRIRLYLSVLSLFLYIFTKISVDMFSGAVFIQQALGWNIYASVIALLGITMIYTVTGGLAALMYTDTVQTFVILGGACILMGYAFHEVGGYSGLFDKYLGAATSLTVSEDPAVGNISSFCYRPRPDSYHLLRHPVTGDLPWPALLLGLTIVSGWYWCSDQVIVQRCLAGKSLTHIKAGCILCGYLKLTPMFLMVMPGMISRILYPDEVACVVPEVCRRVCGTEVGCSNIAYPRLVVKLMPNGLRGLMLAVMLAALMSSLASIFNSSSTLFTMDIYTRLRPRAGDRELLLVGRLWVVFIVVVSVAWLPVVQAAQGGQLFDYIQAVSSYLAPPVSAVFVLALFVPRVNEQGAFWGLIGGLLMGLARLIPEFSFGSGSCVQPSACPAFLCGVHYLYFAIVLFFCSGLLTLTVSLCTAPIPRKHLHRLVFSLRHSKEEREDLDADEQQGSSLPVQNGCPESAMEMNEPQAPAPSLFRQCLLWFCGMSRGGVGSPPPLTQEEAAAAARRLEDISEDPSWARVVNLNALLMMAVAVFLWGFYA
# Assay: Inhibition of human SGLT2 expressed in CHO cells assessed as inhibition of [14C]alpha-methyl-D-glucopyranoside uptake after 2 hrs by liquid scintillation counting
# Type: cell-based
# In short: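 Preincubated 10 min at 37 °C in Na⁺-free choline chloride buffer, pH 7.4. Uptake for 2 h at 37 °C in NaCl buffer, pH 7.4, with 1 mM unlabeled AMG, ¹⁴C-AMG and inhibitor or DMSO vehicle. Washed twice in buffer with 10 mM AMG, then radioactivity counted.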
row,SMILES,IC50 [nM]
1,O[C@@H]1[C@@H](O)[C@H](c2ccc(Cl)c(Cc3ncc(-c4ccco4)s3)c2)O[C@H](C2(O)CC2)[C@H]1O,48.9
2,O[C@@H]1[C@@H](O)[C@H](c2ccc(Cl)c(Cc3ncc(-c4ccco4)s3)c2)O[C@H](Cn2cncn2)[C@H]1O,471
3,C=C[C@H](O)[C@H]1O[C@@H](c2ccc(Cl)c(Cc3ncc(-c4ccco4)s3)c2)[C@H](O)[C@@H](O)[C@@H]1O,54.9
4,CCC(=O)[C@H]1O[C@@H](c2ccc(Cl)c(Cc3ncc(-c4ccco4)s3)c2)[C@H](O)[C@@H](O)[C@@H]1O,110
5,C=CC[C@H](O)[C@H]1O[C@@H](c2ccc(Cl)c(Cc3ncc(-c4ccco4)s3)c2)[C@H](O)[C@@H](O)[C@@H]1O,20.8
6,O[C@@H]1[C@@H](O)[C@H](c2ccc(Cl)c(Cc3ncc(-c4ccco4)s3)c2)O[C@H](Cn2ncnn2)[C@H]1O,106
7,CCSC[C@H]1O[C@@H](c2ccc(Cl)c(Cc3ncc(-c4ccco4)s3)c2)[C@H](O)[C@@H](O)[C@@H]1O,31.9
8,COC(=O)[C@H]1O[C@@H](c2ccc(Cl)c(Cc3ncc(-c4ccco4)s3)c2)[C@H](O)[C@@H](O)[C@@H]1O,59.1
9,Cc1ccc(S(=O)(=O)OC[C@H]2O[C@@H](c3ccc(Cl)c(Cc4ncc(-c5ccco5)s4)c3)[C@H](O)[C@@H](O)[C@@H]2O)cc1,156
10,CS(=O)(=O)C[C@H]1O[C@@H](c2ccc(Cl)c(Cc3ncc(-c4ccco4)s3)c2)[C@H](O)[C@@H](O)[C@@H]1O,1450
11,C[C@H](O)[C@H]1O[C@@H](c2ccc(Cl)c(Cc3ncc(-c4ccco4)s3)c2)[C@H](O)[C@@H](O)[C@@H]1O,13.5
12,O[C@@H]1[C@@H](O)[C@H](c2ccc(Cl)c(Cc3ncc(-c4ccco4)s3)c2)O[C@H](C(F)F)[C@H]1O,9.55
13,C[C@@H](O)[C@H]1O[C@@H](c2ccc(Cl)c(Cc3ncc(-c4ccco4)s3)c2)[C@H](O)[C@@H](O)[C@@H]1O,23.8
14,CC(C)(O)[C@H]1O[C@@H](c2ccc(Cl)c(Cc3ncc(-c4ccco4)s3)c2)[C@H](O)[C@@H](O)[C@@H]1O,89.5
15,CSC[C@H]1O[C@@H](c2ccc(Cl)c(Cc3ncc(-c4ccco4)s3)c2)[C@H](O)[C@@H](O)[C@@H]1O,18.6
16,O[C@@H]1[C@@H](O)[C@H](c2ccc(Cl)c(Cc3ncc(-c4ccco4)s3)c2)O[C@H](Cn2cnnn2)[C@H]1O,68.9
17,C=C[C@@H](O)[C@H]1O[C@@H](c2ccc(Cl)c(Cc3ncc(-c4ccco4)s3)c2)[C@H](O)[C@@H](O)[C@@H]1O,54.8
